Test results: ChEMBL document CHEMBL1914440, “Discovery of potent, selective, and orally bioavailable alkynylphenoxyacetic acid CRTH2 (DP2) receptor antagonists for the treatment of allergic inflammatory diseases” (J Med Chem, 2011)
pIC50, pKi: −log10 of the molar value. Active and inactive are the calls of the source. The rule behind the calls is not given here.

Legend:
[1] = biological target: T1, Prostaglandin D2 receptor 2 (Homo sapiens, UniProt Q9Y5Y4); experiment: Displacement of [3H]PGD2 from human CRTH2 expressed in chinese hamster CHO cells by liquid scintillation counting; format: cell-based
T1 sequence (Q9Y5Y4 whole entry): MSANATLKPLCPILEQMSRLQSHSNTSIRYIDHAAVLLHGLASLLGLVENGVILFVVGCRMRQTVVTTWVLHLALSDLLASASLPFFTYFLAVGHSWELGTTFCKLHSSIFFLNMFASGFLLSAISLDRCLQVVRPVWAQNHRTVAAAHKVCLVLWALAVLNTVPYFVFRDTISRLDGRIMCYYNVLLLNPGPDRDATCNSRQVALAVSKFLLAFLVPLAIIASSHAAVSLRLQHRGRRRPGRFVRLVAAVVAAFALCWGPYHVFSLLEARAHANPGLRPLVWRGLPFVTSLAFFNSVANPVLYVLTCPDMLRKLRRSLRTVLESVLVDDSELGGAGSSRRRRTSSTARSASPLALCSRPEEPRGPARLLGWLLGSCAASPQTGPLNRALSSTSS
Method in brief: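 Scintillation proximity competition assay: 2–5 μg human CRTH2 cell membranes, 1.5 nM [3H]PGD2, WGA-SPA beads, 10 mM HEPES/KOH pH 7.4, 10 mM MnCl2, protease inhibitors, 1% DMSO; 90 min, room temperature, shaking. Nonspecific binding defined with 1 μM PGD2. Ki by Cheng–Prusoff, mean of ≥3 independent dose–response experiments.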

[2] = biological target: T2, Prostaglandin D2 receptor 2 (Homo sapiens) (UniProt Q9Y5Y4); experiment: Partial agonist activity at human CRTH2 expressed in chinese hamster CHO cells by cellular dielectric spectroscopy relative to PGD2; format: functional, cell-based
T2 sequence (whole entry): T1 sequence (Q9Y5Y4 whole entry)
Method in brief: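 CHO-CRTH2 cells seeded at 100000/well, grown 24 h at 37 °C, washed into HBSS/10 mM HEPES pH 7.4 with 1% DMSO; impedance recorded. Agonism: compound alone, 25 min read. Antagonism: PGD2 at EC80 added to cell–compound mixture, 25 min read. Run with 0.1% BSA.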

[3] = Percentage unbound in human plasma; format: ADME, cell-free
[4] = Percentage unbound in rat plasma; format: ADME, cell-free
[5] = Percentage unbound in mouse plasma; format: ADME, cell-free
[6] = Intrinsic clearance in human liver microsomes assessed per mg of protein at 1 uM by LC/MS/MS analysis; format: ADME, Microsome
[7] = Intrinsic clearance in rat liver microsomes assessed per mg of protein at 1 uM by LC/MS/MS analysis; format: ADME, Microsome
[8] = Clearance in BALB/c mouse at 5 mg/kg, po by LC/MS/MS analysis; format: ADME, organism-based; parameters: dose 5 mg/kg, route oral; settings: in vivo
[9] = Oral bioavailability in BALB/c mouse at 5 mg/kg by LC/MS/MS analysis; format: ADME, organism-based; settings: in vivo
Method in brief: (§1)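 Mouse PK after a 5 mg/kg oral dose.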

[10] = AUC in BALB/c mouse at 5 mg/kg, po; format: ADME, organism-based; parameters: dose 5 mg/kg, route oral; settings: plasma; method in brief: as §1
[11] = biological target: T3, Prostaglandin D2 receptor 2 (Mus musculus, UniProt Q9Z2J6); experiment: Displacement of [3H]PGD2 from mouse CRTH2 expressed in human HEK cells by liquid scintillation counting; format: cell-based, HEK293
T3 sequence (Q9Z2J6 whole entry): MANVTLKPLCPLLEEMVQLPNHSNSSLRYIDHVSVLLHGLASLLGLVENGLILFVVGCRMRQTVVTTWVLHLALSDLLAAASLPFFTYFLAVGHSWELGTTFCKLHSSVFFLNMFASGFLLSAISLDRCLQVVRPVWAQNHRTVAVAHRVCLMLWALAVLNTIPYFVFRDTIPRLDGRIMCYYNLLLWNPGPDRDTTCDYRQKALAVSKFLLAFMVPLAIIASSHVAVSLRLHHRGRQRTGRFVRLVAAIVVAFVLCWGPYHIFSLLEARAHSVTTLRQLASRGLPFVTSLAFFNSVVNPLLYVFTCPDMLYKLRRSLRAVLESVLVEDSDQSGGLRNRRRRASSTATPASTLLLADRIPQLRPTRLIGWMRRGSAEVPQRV
Method in brief: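 Mouse CRTH2 cDNA stably expressed in HEK293(EBNA) cells (hygromycin-selected) and membranes made by nitrogen cavitation. SPA competition uses 2–5 μg membranes, 1.5 nM [3H]PGD2, HEPES/KOH pH 7.4 with 10 mM MnCl2, 1% DMSO, 90 min at room temperature. Nonspecific binding defined with 1 μM PGD2. Ki by Cheng–Prusoff, ≥3 independent experiments.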

[12] = biological target: T1, Prostaglandin D2 receptor 2; experiment: Antagonist activity human CRTH2 expressed in chinese hamster CHO cells assessed as inhibition of PGD2-induced [35S]GTPgamma binding by liquid scintillation counting; format: functional, cell-based
Method in brief: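 10 μg human CRTH2 membranes in 20 mM HEPES/KOH pH 7.4, 10 mM MgCl2, 10 μg/mL saponin, 3 μM GDP, 150 mM NaCl, 2% DMSO, 30 °C. Preincubated 10 min, then 0.15 nM [35S]GTPγS for 30 min; stopped by centrifugation. Antagonism tested against 80 nM PGD2. Nonspecific binding with 10 μM GTPγS. Run without BSA.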

[13] = biological target: T1, Prostaglandin D2 receptor 2; experiment: Antagonist activity at human CRTH2 expressed in human CHO cells by cellular dielectric spectroscopy
[14] = Apparent permeability across human Caco2 cells at 1 uM after 2 hrs by LC/MS/MS analysis; format: ADME, cell-based; settings: Caco-2
[15] = Half life in BALB/c mouse at 1 mg/kg, iv by LC/MS/MS analysis; format: ADME, organism-based; parameters: dose 1 mg/kg, route intravenous; settings: in vivo
[16] = Half life in BALB/c mouse at 5 mg/kg, po by LC/MS/MS analysis; format: ADME, organism-based; parameters: dose 5 mg/kg, route oral; settings: in vivo
[17] = AUC in BALB/c mouse at 5 mg/kg, po by LC/MS/MS analysis; format: ADME, organism-based; parameters: dose 5 mg/kg, route oral; settings: plasma
Mus musculus [18] = experiment: Antiinflammatory activity in BALB/c mouse model assessed as inhibition of ovalbumin-induced eosinophil accumulation in bronchoalveolar lavage fluid at 3 mg/kg, po administered 1 hr prior to and 7 hrs after ovalbumin challenge for 3 days measured 8 hrs after final dose by cell counting; format: functional; settings: Lung
Method in brief: (§2)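 Compound given by oral gavage 1 h before and 7 h after each challenge. BAL taken 8 h after the last challenge. Total cells counted by hemocytometer; eosinophils counted on DiffQuik-stained cytospins. Reported as mean % inhibition ± SEM.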

Mus musculus [19] = experiment: Antiinflammatory activity in BALB/c mouse model assessed as inhibition of ovalbumin-induced eosinophil accumulation in bronchoalveolar lavage fluid at 10 mg/kg, po administered 1 hr prior to and 7 hrs after ovalbumin challenge for 3 days measured 8 hrs after final dose by cell counting; format: functional; settings: Lung; method in brief: as §2
Mus musculus [20] = experiment: Antiinflammatory activity in BALB/c mouse model assessed as inhibition of ovalbumin-induced eosinophil accumulation in bronchoalveolar lavage fluid at 30 mg/kg, po administered 1 hr prior to and 7 hrs after ovalbumin challenge for 3 days measured 8 hrs after final dose by cell counting; format: functional; settings: Lung; method in brief: as §2
Mus musculus [21] = experiment: Antiinflammatory activity in BALB/c mouse contact hypersensitivity model assessed as inhibition of FITC-mediated ear swelling at 3 mg/kg, po administered 1 hr prior to and 7 hrs after the FITC-challenge measured 24 hrs after final dose; format: functional
Method in brief: (§3)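 Female 9-week-old BALB/c mice sensitized on days 0 and 1 with 0.5% FITC in acetone/dibutyl phthalate (sham group: vehicle only). Right ear challenged on day 6 with 0.5% FITC. Compound given by oral gavage 1 h before and 7 h after challenge. Ear thickness measured before and 24 h after challenge. Reported as mean % inhibition ± SEM.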

Mus musculus [22] = experiment: Antiinflammatory activity in BALB/c mouse contact hypersensitivity model assessed as inhibition of FITC-mediated ear swelling at 10 mg/kg, po administered 1 hr prior to and 7 hrs after the FITC-challenge measured 24 hrs after final dose; format: functional; method in brief: as §3
Mus musculus [23] = experiment: Antiinflammatory activity in BALB/c mouse contact hypersensitivity model assessed as inhibition of FITC-mediated ear swelling at 30 mg/kg, po administered 1 hr prior to and 7 hrs after the FITC-challenge measured 24 hrs after final dose; format: functional; method in brief: as §3

Structure (SMILES) | pKi [1] | fraction unbound [3] | fraction unbound [4] | fraction unbound [5] | microsomal CLint at 1 µM [6] [µL/min/mg] | microsomal CLint at 1 µM [7] [µL/min/mg] | CL/F [8] [mL/min/kg] | bioavailability [9] [%] | AUC [10] [ng·h/mL] | other results
O=C(O)COc1ccc(C(F)(F)F)cc1C#Cc1ccccc1Cl | 7.92 |  |  |  |  |  |  |  |  | Emax [2]: 60%
Cc1ccc(S(C)(=O)=O)cc1C#Cc1cc(Cl)ccc1OCC(=O)O | 8.30 | 0.017 | 0.014 | 0.027 | 14 | 18 | 23.3 | 49 | 1800 | Emax [2]: 10%
Cc1ccc(S(=O)(=O)N2CCOCC2)cc1C#Cc1cc(Cl)ccc1OCC(=O)O | 8.44 |  |  |  | < 10 | 10 | 31.7 | 48 | 1220 | 
CC(C)c1ccc(S(C)(=O)=O)cc1C#Cc1cc(C#N)ccc1OCC(=O)O | 7.92 |  |  |  |  |  | 145 | 26 | 151 | 
COCCNS(=O)(=O)c1ccc(C)c(C#Cc2cc(Cl)ccc2OCC(=O)O)c1 | 8.44 |  |  |  | < 10 | < 10 | 33.3 | 33 | 831 | 
CC(C)S(=O)(=O)c1ccc(F)c(C#Cc2cc(Cl)ccc2OCC(=O)O)c1 | 8.40 |  |  |  |  |  | 5.83 | 130 |  | 
CN(C)S(=O)(=O)c1ccc(F)c(C#Cc2cc(Cl)ccc2OCC(=O)O)c1 | 8.51 | 0.009 | 0.007 | 0.029 | < 10 | < 10 | 10 |  |  | 
COCCN(C)S(=O)(=O)c1ccc(C)c(C#Cc2cc(Cl)ccc2OCC(=O)O)c1 | 8.39 | 0.006 | 0.007 | 0.007 | 32 | 49 |  |  |  | 
CS(=O)(=O)c1cccc(C#Cc2cc(Cl)ccc2OCC(=O)O)c1 | 7.82 |  |  |  |  |  |  |  |  | Emax [2]: 10%
CCCS(=O)(=O)c1ccc(Cl)c(C#Cc2cc(Cl)ccc2OCC(=O)O)c1 | 8.68 | 0.003 | 0.002 | 0.006 | < 10 | < 10 | 16.7 | 112 |  | 
CC(C)c1ccc(S(C)(=O)=O)cc1C#Cc1cc(Cl)ccc1OCC(=O)O | 8.34 | 0.003 | 0.004 | 0.013 |  |  | 8.33 | 29 | 2650 | 
CCCS(=O)(=O)c1ccc(F)c(C#Cc2cc(Cl)ccc2OCC(=O)O)c1 | 8.47 | 0.01 | 0.004 | 0.007 | 12 | < 10 | 6.67 |  | 6140 | pKi [11]: 9.43; pIC50 [12]: 8.10; pIC50 [13]: 7.55; Papp at 2 h, 1 µM [14]: 10.8 ×10⁻⁶ cm/s; half-life [15]: 120 min; half-life [16]: 114 min; AUC [17]: 6140 ng·h/mL; inhibition in vivo at 3 mg/kg (Mus musculus [18]): 19%; inhibition in vivo at 10 mg/kg (Mus musculus [19]): 27%; inhibition in vivo at 30 mg/kg (Mus musculus [20]): 55%; inhibition in vivo at 3 mg/kg (Mus musculus [21]): 36%; inhibition in vivo at 10 mg/kg (Mus musculus [22]): 54%; inhibition in vivo at 30 mg/kg (Mus musculus [23]): 48%
CCCS(=O)(=O)c1cccc(C#Cc2cc(C#N)ccc2OCC(=O)O)c1 | 7.68 |  |  |  |  |  |  |  |  | Emax [2]: 30%
O=C(O)COc1ccc(Cl)cc1C#Cc1ccc(CO)cc1F | 7.55 |  |  |  | < 10 | < 10 | 35 | 3 |  | 
Cc1ccc(S(=O)(=O)N2CCCCC2C)cc1C#Cc1cc(Cl)ccc1OCC(=O)O (stereo not drawn) | 8.72 |  |  |  | 89 | 418 |  |  |  | 

Continued, in another order:

pKi [1] | fraction unbound [3] | fraction unbound [4] | fraction unbound [5] | microsomal CLint at 1 µM [6] [µL/min/mg] | microsomal CLint at 1 µM [7] [µL/min/mg] | CL/F [8] [mL/min/kg] | bioavailability [9] [%] | AUC [10] [ng·h/mL] | Structure (SMILES) | other results
8.36 | 0.005 | 0.008 | 0.008 | < 10 | 24 |  |  |  | CCNS(=O)(=O)c1ccc(C)c(C#Cc2cc(Cl)ccc2OCC(=O)O)c1 | 
8.48 | 0.013 | 0.011 | 0.054 |  |  | 6.67 | 24 | 3240 | CS(=O)(=O)c1ccc(F)c(C#Cc2cc(Cl)ccc2OCC(=O)O)c1 | Emax [2]: 10%
8.47 | 0.004 | 0.004 | 0.01 | < 10 | 12 |  |  |  | Cc1ccc(S(=O)(=O)NC(C)C)cc1C#Cc1cc(Cl)ccc1OCC(=O)O | 
7.72 |  |  |  |  |  |  |  |  | CCCS(=O)(=O)c1cccc(C#Cc2cc(-c3ccccc3)ccc2OCC(=O)O)c1 | Emax [2]: 68%
8.15 |  |  |  |  |  | 18.3 | 24 | 1370 | CCCS(=O)(=O)c1ccc(C)c(C#Cc2cc(C#N)ccc2OCC(=O)O)c1 | Activity [2]: inactive
8.42 | 0.002 |  | 0.005 | < 10 | 64 |  |  |  | Cc1ccc(S(=O)(=O)N(C)C(C)C)cc1C#Cc1cc(Cl)ccc1OCC(=O)O | 
8.30 | 0.004 | 0.004 | 0.01 | < 10 | 22 |  |  |  | Cc1ccc(S(=O)(=O)N(C)C)cc1C#Cc1cc(Cl)ccc1OCC(=O)O | 
8.38 |  |  |  | 79 | 119 |  |  |  | Cc1ccc(S(=O)(=O)N(C)CC(C)C)cc1C#Cc1cc(Cl)ccc1OCC(=O)O | 
